Measurements from different studies.
Protocols differ between the studies behind these lines.
Target: Tyrosine-protein kinase Lck (LCK, Homo sapiens, UniProt P06239)

Cc1nn(C)cc1-c1nc2c(N3CCN(Cc4ccc(Cl)cc4)CC3)c(Cl)cnc2[nH]1  remaining binding (binding, competition with immobilised ligand; 1 µM): 100%
O=c1[nH]c2ccccc2n1C1CCN(Cc2ccc(-c3[nH]c4cc5ncnc5cc4nc3-c3ccccc3)cc2)CC1  remaining activity (enzyme activity, inhibitor; 0.5 µM): 98.2%
N#CC1(c2ccccn2)CCN(Cc2cc(C(=O)O)c(=O)n3ccccc23)CC1  remaining binding (cell-free assay, competition with immobilised ligand; 1 µM): 97%
COc1ncccc1-c1cnn2ccc(N3CCN(C(=O)OC(C)C)CC3)nc12  remaining binding (binding, competition with immobilised ligand; 1 µM): 100%
C#Cc1n[nH]c2c(-c3cn([C@@H](C)c4ccccn4)c(=O)[nH]c3=O)cc(F)cc12  inhibition (enzyme activity, inhibitor; 0.1 µM): 8.8%
Cn1cncc1[C@](O)(COc1ccc(C#N)cc1-c1ccc(OC(F)(F)F)cc1)c1ccc(C#N)cc1  remaining binding (cell-free assay, competition with immobilised ligand; 1 µM): 82%
CC(C)(C)c1cc(C=C(C#N)C#N)cc(Br)c1O  remaining activity (enzyme activity, inhibitor; 0.5 µM): 87.8%
Nc1ncc(-c2nc(N3CCOCC3)nc(N3CCOCC3)n2)c(C(F)F)n1  remaining activity (enzyme activity, inhibitor; 10 µM): 92%
Cn1cc(-c2cc(F)cc(N3CCn4c(cc5c4CCCC5)C3=O)c2CO)cc(Nc2ccc(N3CCN(C4COC4)CC3)cn2)c1=O  inhibition (enzyme activity, inhibitor; 0.1 µM): -1%
Clc1ccc2c(C3CCN(CCc4c[nH]c5ccccc45)CC3)c[nH]c2c1  inhibition (enzyme activity, inhibitor; 10 µM): 66%
C#Cc1n[nH]c2c(-c3cn([C@@H](C)c4ccccc4)c(=O)[nH]c3=O)cc(F)cc12  inhibition (enzyme activity, inhibitor; 0.1 µM): 10.5%
